Measurements published in paper PMC3367204 (Nucleic Acids Research, 2012).
In brackets after ≈: the same amount, converted by molar mass. Like-named read-outs stand apart in the source and are kept apart here.

What was measured:
[1] = system: 23S rRNA of complex C prepared from E. coli ribosomes; experiment: Footprinting; assay type: binding, Escherichia coli
Procedure, shortened: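 Complex C (10 pmol; 100 nM) is incubated at 25°C in buffer B (50 mM HEPES/KOH pH 7.2, 4.5 mM Mg acetate, 150 mM NH4Cl, 5 mM DTT), optionally with 100 µM spermine. […] Probing uses DMS, kethoxal or CMCT, with 23S rRNA read by primer extension on 6% polyacrylamide/7 M urea gels. Band intensity is normalized to the no-compound control; means of three runs.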

[2] = system: E. coli mutant U2609C; experiment: Sensitivity to telithromycin of E. coli cells; assay type: cell-based; conditions: Escherichia coli, MUTANTU2609C, read-out: IC50 (growth inhibition)
Procedure, shortened: (§1)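 Preculture at OD560 0.700 is diluted into LB and grown at 37°C with or without test compound, until the untreated culture reaches OD560 0.700. IC50 is the concentration that lowers OD to halfway between 0.700 and the bottom plateau of the dose curve. Means of three independent experiments.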

[3] = target: complex C containing ribosomes with mutated 23S rRNA U754A (Escherichia coli, UniProt P60723+P61175); experiment: Kinetics of telithromycin binding to complex C by competition with tylosin; conditions: for Kd: U754A, 4.5 mM Mg^2+, 150 mM NH4^+
[4] = target: complex C (poly(U)-programmed E. coli ribosomes), wild-type (Escherichia coli, UniProt P60723+P61175); assay type: binding; conditions: for Kd: Wild-type; for Kd / koff: 4.5 mM Mg^2+, 150 mM NH4^+; for koff: read-out: koff,T, Wild-type
[5] = target: T1, complex C prepared from E. coli ribosomes (PTase activity) (Escherichia coli, UniProt P60723+P61175); experiment: Puromycin reaction; assay type: biochemical; conditions: 2 μΜ telithromycin, 200 μΜ puromycin, buffer A, 25°C
Procedure, shortened: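 Complex C from E. coli ribosomes reacts with 200 µM puromycin at 25°C in buffer A (100 mM Tris/HCl pH 7.2, 4.5 mM Mg acetate, 150 mM NH4Cl), alone or with 2 µM test compound or 2 µM tylosin. AcPhe-puromycin formation is followed over time. Means of three independent experiments.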

[6] = system: E. coli mutant L4: Lys63Glu; experiment: Sensitivity to telithromycin of E. coli cells; assay type: cell-based; conditions: Escherichia coli, read-out: IC50 (growth inhibition)
Procedure, shortened: as §1

[7] = system: E. coli mutant L22: Δ82–84; experiment: Sensitivity to telithromycin of E. coli cells; assay type: cell-based; conditions: Escherichia coli, read-out: IC50 (growth inhibition)
Procedure, shortened: as §1

[8] = system: wild-type E. coli cells; experiment: Sensitivity to telithromycin of E. coli cells; assay type: cell-based; conditions: Escherichia coli, read-out: IC50 (growth inhibition)
Procedure, shortened: as §1

[9] = target: complex C containing ribosomes mutated in ribosomal protein L22: Δ82–84 (Escherichia coli, UniProt P60723+P61175, DEL82-84); experiment: Kinetics of telithromycin binding to complex C by competition with tylosin; conditions: for Kd: L22: Δ82–84, 4.5 mM Mg^2+, 150 mM NH4^+
[10] = target: complex C containing ribosomes mutated in ribosomal protein L4: Lys63Glu (Escherichia coli, UniProt P60723+P61175, K63E); experiment: as above; conditions: for Kd: L4: Lys63Glu, 4.5 mM Mg^2+, 150 mM NH4^+
[11] = system: E. coli mutant U754A; experiment: Sensitivity to telithromycin of E. coli cells; assay type: cell-based; conditions: Escherichia coli, MUTANTU754A, read-out: IC50 (growth inhibition)
Procedure, shortened: as §1

[12] = system: complex C containing ribosomes with mutated 23S rRNA U2609C; experiment: Kinetics of telithromycin binding to complex C by competition with tylosin; design: species or system Escherichia coli
[13] = target: T1, complex C prepared from E. coli ribosomes (PTase activity); conditions: 4.5 mM Mg^2+ and 150 mM NH4^+; cited from earlier work
[14] = C*T (final site), 4.5 mM Mg^2+ 150 mM NH4^+
[15] = C*T (final site), 4.5 mM Mg^2+ 150 mM NH4^+ 100 μΜ spermine
[16] = CT (initial site, 5 s), 4.5 mM Mg^2+ 150 mM NH4^+
[17] = CT (initial site, 5 s), 4.5 mM Mg^2+ 150 mM NH4^+ 100 μΜ spermine

CC[C@H]1OC(=O)[C@H](C)C(=O)[C@H](C)[C@@H](O[C@@H]2O[C@H](C)C[C@H](N(C)C)[C@H]2O)[C@](C)(OC)C[C@@H](C)C(=O)[C@H](C)[C@H]2N(CCCCn3cnc(-c4cccnc4)c3)C(=O)O[C@]12C [telithromycin]
Relative reactivity of 23S rRNA residue A752 (ratio to complex C) [1, 14]: 0.30 ± 0.02 ^*^, **
Relative reactivity of 23S rRNA residue A789 (ratio to complex C) [1, 14]: 0.89 ± 0.08
Relative reactivity of 23S rRNA residue A2058 (ratio to complex C) [1, 14]: 0.25 ± 0.03 ^*
Relative reactivity of 23S rRNA residue A2059 (ratio to complex C) [1, 14]: 0.42 ± 0.03 ^*
Relative reactivity of 23S rRNA residue A2062 (ratio to complex C) [1, 14]: 1.28 ± 0.15 ^*
Relative reactivity of 23S rRNA residue C2611 (ratio to complex C) [1, 14]: 0.60 ± 0.08 ^*
Relative reactivity of 23S rRNA residue G2505 (ratio to complex C) [1, 14]: 0.78 ± 0.11 ^*
Relative reactivity of 23S rRNA residue U790 (ratio to complex C) [1, 14]: 0.85 ± 0.08 ^*^, **
Relative reactivity of 23S rRNA residue U2609 (ratio to complex C) [1, 14]: 0.72 ± 0.04 ^*^, **
Relative reactivity of 23S rRNA residue A752 (ratio to complex C) [1, 15]: 0.87 ± 0.07 ^*
Relative reactivity of 23S rRNA residue A789 (ratio to complex C) [1, 15]: 0.93 ± 0.08
Relative reactivity of 23S rRNA residue A2058 (ratio to complex C) [1, 15]: 0.38 ± 0.02 ^*^, **
Relative reactivity of 23S rRNA residue A2059 (ratio to complex C) [1, 15]: 0.57 ± 0.03 ^*^, **
Relative reactivity of 23S rRNA residue A2062 (ratio to complex C) [1, 15]: 1.15 ± 0.14
Relative reactivity of 23S rRNA residue C2611 (ratio to complex C) [1, 15]: 0.97 ± 0.05
Relative reactivity of 23S rRNA residue G2505 (ratio to complex C) [1, 15]: 0.85 ± 0.06 ^*
Relative reactivity of 23S rRNA residue U790 (ratio to complex C) [1, 15]: 0.93 ± 0.08**
Relative reactivity of 23S rRNA residue U2609 (ratio to complex C) [1, 15]: 0.90 ± 0.08
Relative reactivity of 23S rRNA residue A752 (ratio to complex C) [1, 16]: 0.65 ± 0.05
Relative reactivity of 23S rRNA residue A789 (ratio to complex C) [1, 16]: 0.78 ± 0.07
Relative reactivity of 23S rRNA residue A2058 (ratio to complex C) [1, 16]: 0.20 ± 0.02
Relative reactivity of 23S rRNA residue A2059 (ratio to complex C) [1, 16]: 0.38 ± 0.03
Relative reactivity of 23S rRNA residue A2062 (ratio to complex C) [1, 16]: 1.33 ± 0.18
Relative reactivity of 23S rRNA residue C2611 (ratio to complex C) [1, 16]: 0.60 ± 0.09
Relative reactivity of 23S rRNA residue G2505 (ratio to complex C) [1, 16]: 0.65 ± 0.09
Relative reactivity of 23S rRNA residue U790 (ratio to complex C) [1, 16]: 0.60 ± 0.07
Relative reactivity of 23S rRNA residue U2609 (ratio to complex C) [1, 16]: 0.95 ± 0.07
Relative reactivity of 23S rRNA residue A752 (ratio to complex C) [1, 17]: 0.75 ± 0.05
Relative reactivity of 23S rRNA residue A789 (ratio to complex C) [1, 17]: 0.82 ± 0.08
Relative reactivity of 23S rRNA residue A2058 (ratio to complex C) [1, 17]: 0.30 ± 0.01
Relative reactivity of 23S rRNA residue A2059 (ratio to complex C) [1, 17]: 0.45 ± 0.05
Relative reactivity of 23S rRNA residue A2062 (ratio to complex C) [1, 17]: 1.20 ± 0.14
Relative reactivity of 23S rRNA residue C2611 (ratio to complex C) [1, 17]: 0.98 ± 0.05
Relative reactivity of 23S rRNA residue G2505 (ratio to complex C) [1, 17]: 0.72 ± 0.07
Relative reactivity of 23S rRNA residue U790 (ratio to complex C) [1, 17]: 0.70 ± 0.07
Relative reactivity of 23S rRNA residue U2609 (ratio to complex C) [1, 17]: 0.97 ± 0.07
IC50 [2]: 41.6 ± 4.3 µg/mL (≈ 51.2 µM)
Kd ([3]; K*T): 22.6 ± 3.22 nM
Kd ([3]; KT): 604 ± 45 nM
Effect of mutation on koff,T constant ([3]; U754A vs wild-type): doubling
Reversal of inactivation of complex C by tylosin ([4]; 4 μΜ tylosin, telithromycin >10 μΜ): entirely reversed
Decrease of kon,T value by polyamines ([4]; 100 μΜ spermine or 50 μΜ spermine and 2 mM spermidine vs no polyamines): 83%
Kd ([4]; K*T, 50 μΜ spermine, 2 mM spermidine): 75.7 ± 8.8 nM
Kd ([4]; K*T, 100 μΜ spermine): 91.4 ± 11.2 nM
Kd ([4]; KT, 50 μΜ spermine, 2 mM spermidine): 1714 ± 13 nM
Kd ([4]; KT, 100 μΜ spermine): 2500 ± 185 nM
Kd ([4]; KT, initial low-affinity site): 500 ± 44 nM
koff.T lower than the rate constant for drop off (Lovmar et al.) ([4]; compared with drop off rate constant of ref 3): 10 times
Increase of KT* value by polyamines ([4]; polyamine buffer vs no polyamines): 10 fold
Decrease in the affinity of telithromycin for the initial site by spermine ([4]; presence of spermine): 5 fold
koff [4]: 0.000137 s⁻¹
koff ([4]; 100 μΜ spermine): 4.83e-05 s⁻¹
Inhibition of AcPhe-puromycin synthesis [5]: fails to inhibit
IC50 [6]: 12 ± 2.1 µg/mL (≈ 14.8 µM)
IC50 [7]: 50 ± 6.5 µg/mL (≈ 61.6 µM)
IC50 [8]: 4 ± 0.8 µg/mL (≈ 4.93 µM)
Kd ([9]; K*T): 210 ± 30.9 nM
Kd ([9]; KT): 530 ± 42 nM
Enhancement in dissociation rate constant koff,T by mutation ([9]; L22: Δ82–84 vs wild-type): about 4 fold
Increase in overall dissociation constant K*T by mutation ([9]; L22: Δ82–84 vs wild-type): 25 fold
Reduction in association rate constant kon,T by mutation ([9]; L22: Δ82–84 vs wild-type): 10 fold
koff ([9]; read-out: koff,T): 0.0005 s⁻¹
Kd ([10]; K*T): 12 ± 2.67 nM
Kd ([10]; KT): 470 ± 48 nM
koff ([10]; read-out: koff,T): 0.000127 s⁻¹
IC50 [11]: 14.8 ± 2.5 µg/mL (≈ 18.2 µM)
Enhancement of overall constant Κ*T by mutation ([12]; U2609C vs wild-type): 20 fold
koff,T ([12]; U2609C, 4.5 mM Mg^2+, 150 mM NH4^+): 0.0395 ± 0.0031 min^_1
Kd ([12]; read-out: K*T, U2609C, 4.5 mM Mg^2+, 150 mM NH4^+): 148 ± 18.9 nM
Kd ([12]; read-out: KT, U2609C, 4.5 mM Mg^2+, 150 mM NH4^+): 536 ± 43 nM

CC[C@H]1OC(=O)C[C@@H](O)[C@H](C)[C@@H](O[C@@H]2O[C@H](C)[C@@H](O[C@H]3C[C@@](C)(O)[C@@H](O)[C@H](C)O3)[C@H](N(C)C)[C@H]2O)[C@@H](CC=O)C[C@@H](C)C(=O)/C=C/C(C)=C/[C@@H]1CO[C@@H]1O[C@H](C)[C@@H](O)[C@@H](OC)[C@H]1OC [tylosin]
Inhibition of AcPhe-puromycin synthesis [13]: inhibits
